Data published in ChEMBL document CHEMBL1154714, “Design and synthesis of novel P2 substituents in diol-based HIV protease inhibitors” (Eur J Med Chem, 2010).
pEC50, pKi: −log10 of the molar value.

Key:
Protease [1] = target: T1, Protease (Human immunodeficiency virus 1, UniProt Q9YQ12); test: Inhibition of HIV1 protease
Procedure, shortened: (§1)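 HIV-1 protease was cloned and expressed heterologously in E. coli. K_i values were determined in a fluorometric assay.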

[2] = tested on: Human immunodeficiency virus 1; test: Antiviral activity against HIV1; format: functional, organism-based
Procedure, shortened: (§2)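 MT-4 cells (2 ×10⁴ cells/well) got 5-fold serial compound dilutions together with 20–50 TCID of HIV IIIb. The virus was wild type, or an M46I/V82F/I84V mutant isolated after 20 passages of IIIb in MT4 cells under increasing ritonavir. Cell viability was read with XTT after five days. EC₅₀ came from dose–response curves of percent cytoprotection.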

Protease [3] = target: T1, Protease; test: Inhibition of HIV1 recombinant protease by fluorometric assay; procedure, shortened: as §1
[4] = tested on: Human immunodeficiency virus 1; test: Antiviral activity against HIV1 3B bearing wild type protease infected in human MT4 cells assessed as inhibition of virus-induced cytopathic effect after 5 days by XTT assay; format: functional, organism-based; conditions: Human immunodeficiency virus 1, 3B, MT4, 120 h; procedure, shortened: as §2
[5] = tested on: Human immunodeficiency virus 1; test: Ratio of EC50 for HIV1 3B bearing protease with M46I, V82F and I84V mutation to EC50 for HIV1 3B bearing wild type protease; format: functional
Procedure, shortened: (§3)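 HIV IIIb resistant variant (M46I, V82F, I84V) obtained after 20 passages in MT4 cells under rising ritonavir. MT4 cells (2×10⁴/well) received 5-fold serial compound dilutions together with 20–50 TCID of wild-type or mutant IIIb. After 5 days, cytopathic effect was read as viability by XTT. EC50 was taken from dose-response curves of percent cytoprotection.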

[6] = tested on: Human immunodeficiency virus 1; test: Antiviral activity against HIV1 3B bearing protease with M46I, V82F and I84V mutation infected in human MT4 cells assessed as inhibition of virus-induced cytopathic effect after 5 days by XTT assay; format: functional, organism-based; conditions: Human immunodeficiency virus 1, 3B, MT4, 120 h; procedure, shortened: as §3
[7] = Apparent permeability across human Caco-2 cell membrane; format: ADME, cell-based

T1 sequence (Q9YQ12 whole entry): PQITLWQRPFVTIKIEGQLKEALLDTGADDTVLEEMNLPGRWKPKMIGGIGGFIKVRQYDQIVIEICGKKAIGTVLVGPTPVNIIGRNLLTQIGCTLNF

| SMILES | pKi (Protease [1]) | pEC50 [2] | pKi (Protease [3]) | pEC50 [4] | Ratio EC50 [5] | pEC50 [6] | Papp [7] |
| --- | --- | --- | --- | --- | --- | --- | --- |
| O=C(N[C@H]1c2ccccc2C[C@H]1O)[C@H](OCc1ccccc1)[C@H](O)[C@@H](O)[C@@H](OCc1ccccc1)C(=O)N[C@H]1c2ccccc2C[C@H]1O | 9.22 | 7.00 |  |  |  |  |  |
| COCCNC(=O)[C@@H](NC(=O)[C@H](OCc1ccccc1)[C@H](O)[C@@H](O)[C@@H](OCc1ccccc1)C(=O)N[C@H]1c2ccccc2C[C@H]1O)C(C)C |  |  | 8.64 | 6.60 | 5 | 5.92 |  |
| CC(C)[C@H](NC(=O)[C@H](OCc1ccccc1)[C@H](O)[C@@H](O)[C@@H](OCc1ccccc1)C(=O)N[C@H]1c2ccccc2C[C@H]1O)C(=O)NCC(F)(F)F |  |  | 8.72 | 6.82 | 5 | 6.04 | 2.9 ×10⁻⁶ cm/s |
| CC(C)[C@H](NC(=O)[C@H](OCc1ccccc1)[C@H](O)[C@@H](O)[C@@H](OCc1ccccc1)C(=O)N[C@H]1c2ccccc2C[C@H]1O)C(=O)NCCF |  |  | 9.00 | 6.77 | 3 | 6.36 | 1.6 ×10⁻⁶ cm/s |
| CNC(=O)[C@H](CCOC)NC(=O)[C@H](OCc1ccccc1)[C@H](O)[C@@H](O)[C@@H](OCc1ccccc1)C(=O)N[C@H]1c2ccccc2C[C@H]1O |  |  | 8.00 | 5.74 | 3 | 5.16 |  |
| CNC(=O)[C@@H](NC(=O)[C@H](OCc1ccccc1)[C@H](O)[C@@H](O)[C@@H](OCc1ccccc1)C(=O)N[C@H]1c2ccccc2C[C@H]1O)C(C)C | 9.70 | 6.85 | 9.70 | 6.85 | 9 | 5.92 | 1.4 ×10⁻⁶ cm/s |
| CNC(=O)[C@@H](NC(=O)[C@H](OCc1ccccc1)[C@H](O)[C@@H](O)[C@@H](OCc1ccccc1)C(=O)N[C@H]1c2ccccc2C[C@H]1O)C1COC1 |  |  | 8.00 | 5.27 | > 1.6 | < 5.00 |  |
| CNC(=O)[C@H](NC(=O)[C@H](OCc1ccccc1)[C@H](O)[C@@H](O)[C@@H](OCc1ccccc1)C(=O)N[C@H]1c2ccccc2C[C@H]1O)C1COC1 |  |  | 7.00 | < 5.00 |  | < 5.00 |  |
| CNC(=O)[C@@H](NC(=O)[C@H](OCc1ccccc1)[C@H](O)[C@@H](O)[C@@H](OCc1ccccc1)C(=O)N[C@H]1c2ccccc2C[C@H]1O)C(C)COC (single isomer, unassigned; 4d) |  |  | 7.74 | 5.46 | > 2 | < 5.00 |  |
| CNC(=O)[C@@H](NC(=O)[C@H](OCc1ccccc1)[C@H](O)[C@@H](O)[C@@H](OCc1ccccc1)C(=O)N[C@H]1c2ccccc2C[C@H]1O)C(C)COC (single isomer, unassigned; 4e) |  |  | 9.15 | 6.48 | 4 | 5.89 |  |
